Screening results as filed in PubChem.
This is one part of a sample in which hits are shown more often than they occur.
RORa inhibitor – blocks the human nuclear receptor RORA | CHO-K1 Gal4-RORA LBD luciferase reporter, luminescence | inhibition, % at 10 µM | hit rate 0.43% among 65,000 | AID 561;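 active = inhibition above the mean of all tested compounds plus 3 SD, cut at about 52% in these data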;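 note: 0% = RORA-transfected cells with DMSO and 100% = mock-transfected cells lacking RORA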
Target sequence (P35398 whole entry, looked up, the tested form may be a part): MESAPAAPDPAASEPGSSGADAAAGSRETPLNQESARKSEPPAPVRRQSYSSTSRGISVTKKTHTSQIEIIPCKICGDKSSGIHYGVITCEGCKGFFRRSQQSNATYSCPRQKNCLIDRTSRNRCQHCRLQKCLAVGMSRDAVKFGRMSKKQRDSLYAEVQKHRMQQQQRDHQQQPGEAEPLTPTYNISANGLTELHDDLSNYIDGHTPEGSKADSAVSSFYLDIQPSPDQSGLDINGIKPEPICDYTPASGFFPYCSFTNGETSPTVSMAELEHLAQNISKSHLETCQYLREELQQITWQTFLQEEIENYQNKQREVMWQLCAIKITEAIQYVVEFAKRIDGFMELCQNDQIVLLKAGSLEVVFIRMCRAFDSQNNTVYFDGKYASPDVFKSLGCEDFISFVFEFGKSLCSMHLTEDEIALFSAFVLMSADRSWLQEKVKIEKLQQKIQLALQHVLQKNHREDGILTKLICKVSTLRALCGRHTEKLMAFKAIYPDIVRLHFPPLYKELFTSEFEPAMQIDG
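test system = CHO-K1 Gal4-RORA LBD luciferase reporter cells | dosing = 10 µM single point | times = 20 h compound treatment, 37 °C | signal = luciferase luminescence | read-out = % inhibition of basal luciferase versus +RORA/-RORA DMSO controls | benchmarks = mock-transfected cells as 100%, +RORA DMSO cells as 0% | replicates = tested once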
* hit, by the source's call.

SMILES	RORa inhibitor
COc1ccc(C(=O)c2ccccc2)c(O)c1	-10
O=C(Nc1nc2cc3c(cc2s1)OCO3)C1=COCCO1	68*
Cn1c(-c2ccc(Br)o2)nc2ccccc21	-73
O=C(NCc1ccco1)c1ccc2ccccc2c1	-68
CCCOC(=O)C1C2C=CC3(CN(c4cccc(Cl)c4)C(=O)C13)O2 (stereo unspecified)	-3
O=C(Nc1ccccc1C(=O)N1CCOCC1)c1ccncc1	-16
CCc1ccc(-c2nc(CSCC(=O)N3CCN(c4ccccn4)CC3)c(C)o2)cc1	48
CCCn1c(NCc2ccc(N(C)C)cc2)nc2ccccc21	-5
CCOc1ccc(CCNC(=O)c2cccnc2N2CCCC2)cc1OCC	-3
Cc1cc(N2CCN(c3nc4ccccc4s3)CC2)n2ncnc2n1	75*
CCCn1c(-c2ccc(OC)cc2)nc2nc3ccccc3nc21	-4
Cc1oc(-c2cccc(Cl)c2)nc1CN1CCC(C(=O)NCCCN2CCCC2=O)CC1	-2
CCOC(=O)Cc1nnc(NC(=O)C(CC)Sc2nncn2C)s1 (stereo unspecified)	-40
CC1CCN(c2ccc(C(=O)O)cc2N)CC1	14
COCc1nc(-c2ccc(-c3ccccc3)nc2OC)no1	-72
Cc1ccnc(SCC(=O)O)n1	16
CCC(C)NC(=O)C1CCN(C(=O)c2ccccc2)CC1 (stereo unspecified)	4
CCC(NC(=O)Nc1nnc(C(F)(F)F)s1)(C(F)(F)F)C(F)(F)F	94*
Cc1oc(-c2ccc3c(c2)OCCO3)cc1C(=O)O	75*
OCc1cc(CO)c(O)c(CCc2ccccc2)n1	0
CCCS(=O)(=O)c1c(S(=O)(=O)CCC)c2cnccn2c1C(=O)c1ccc(F)cc1	-14
COc1cc2c(cc1OC)C(C)N(C(=O)c1cc3ccccc3o1)CC2 (stereo unspecified)	64*
CCCCNC(=O)c1cc(-c2ccc(OC)cc2)on1	-59
N#CCCN(CCC#N)C(=O)COc1ccc(Cl)cc1Cl	1
CCN(CC)CCN1C(=O)c2oc3ccccc3c(=O)c2C1c1cccc(Br)c1 (stereo unspecified)	2
SMILES	RORa inhibitor
O=C(CCCn1c(SCC(=O)NC2CCCC2)nc2ccccc2c1=O)NCC1CCCO1 (stereo unspecified)	0
c1ccc2nc(-c3nc4ccccc4o3)ccc2c1	58*
Cc1cc(C)c2c3c(c(-c4ccccc4)n2n1)c(=O)n(C)c(=O)n3C	9
COc1ccc(C(C)=O)cc1COC(=O)c1cccc(N(C)C)c1	-6
CCOC(=O)C1CCN(C(=O)CNS(=O)(=O)c2ccc(Br)s2)CC1	-10
O=C(c1ccc2c(c1)OCO2)N1CCc2ccccc2C1	-66
CC(C)(C)NC(=O)CSc1nnc(NC(=O)CCn2cnc3ccccc3c2=O)s1	9
CC1CCc2c(nc3ncnn3c2N2CC(C)OC(C)C2)C1 (stereo unspecified)	1
O=C(Nc1ccc(-c2nc3ccccc3o2)cc1)c1ccc2c(c1)OCO2	6
CCCCC(=O)NCCNc1nc2c(c(=O)n(C)c(=O)n2C)n1Cc1ccc(F)cc1	10
c1ccc2nc(-c3nc4ccccc4[nH]3)ccc2c1	66*
Cc1ccc(-n2c(SCC(=O)Nc3ccc4cn[nH]c4c3)nnc2-c2ccco2)cc1	0
O=C(NCCOc1ccccc1)c1ccc2c(c1)OCO2	63*
O=C(Nc1nc2ccc(Cl)cc2s1)c1ccc(Br)o1	-54
O=C(CN1CCN(S(=O)(=O)c2ccc(Br)cc2)CC1)Nc1ccccc1F	-7
CN(C)S(=O)(=O)Nc1ccc2c(c1)Cc1ccccc1-2	-31
CN(C)c1oc(-c2ccccc2Cl)nc1S(=O)(=O)c1ccccc1	18
COc1ccc(O)c(C(=O)CC(=O)c2ccc(F)cc2)c1	58*
CC1Cc2ccccc2N1C(=O)Cc1cccs1 (stereo unspecified)	5
COCCn1c(C)cc(C(=O)COC(=O)c2n[nH]c3ccccc23)c1C	58*
CC(NC(=O)COc1cc(=O)n(C)c2ccccc12)c1ccc2c(c1)OCCO2 (stereo unspecified)	-24
O=c1cc(N2CCN(c3ccc(F)cc3)CC2)[nH]c(=O)n1C1CCCCC1	8
O=C(NCc1ccco1)c1cc(-c2cccs2)on1	-67
CCOC(=O)Cn1c(CCC(=O)O)ccc1-c1ccc(F)cc1	17
Cc1cccc(NC(=O)c2cc3ccccc3c(=O)o2)n1	-57
SMILES	RORa inhibitor
CCOc1ccc(-c2cc(CCCC(=O)Nc3cccc(OC)c3)no2)cc1	45
CCN1C=CC(=C2C(=O)c3ccccc3C2=O)C=C1	67*
O=S(=O)(CCc1nc2ccccc2o1)c1ccc(Cl)c(Cl)c1	3
CN1C=CC(=C2C(=O)c3ccccc3C2=O)C=C1	-52
COc1ccc(-n2c(=O)c3ccccc3n(CC(=O)NC3CCCC3)c2=O)c(OC)c1	12
Cc1cccc(-n2ncc3c(N(C)C4CCCCC4)ncnc32)c1	73*
Cc1cc(NC(=O)c2noc3c2CCCCC3)no1	-58
CCOC(=O)C(NC(C)=O)(Nc1cccc(F)c1)C(F)(F)F (stereo unspecified)	28
CCOc1ccc(C(=O)N2CCCC2C(=O)O)cc1 (stereo unspecified)	7
COc1ccccc1C(=O)Nc1ccccn1	-45
CC(=O)NCCn1c(SCC(=O)NCC2CCCO2)nc2ccccc2c1=O (stereo unspecified)	6
Cc1cc(C)n2nc(SCC(=O)NCc3ccco3)nc2n1	-10
COc1ccc(CCNC(=O)CSc2nc(-c3ccco3)cc(C(F)(F)F)n2)cc1OC	-14
CCOc1ccc2c(c1)n(CO)c(=S)n2CO	2
O=C(O)c1c2c(nc3ccc(S(=O)(=O)N4CCC(C(=O)N5CCCCC5)CC4)cc13)CCCC2	8
Cc1nc(NC(=O)c2ccccc2)sc1-c1csc(N)n1	-81
O=C(NCCN1CCOCC1)c1cc(-c2cccs2)on1	-68
Cc1ccccc1OCC1Cn2c(nc3c2c(=O)[nH]c(=O)n3C)O1 (stereo unspecified)	2
COc1cccc(N2CCN(c3ncnc4c3[nH]c3ccccc34)CC2C)c1 (stereo unspecified)	95*
Cc1ccc2c(c1)c1ncnc(N3CCC4(CC3)OCCO4)c1n2C	-62
O=C(Nc1ccc(N2CCOCC2)c(Cl)c1)c1ncn[nH]1	-8
CC(=O)Nc1ccc(Nc2ncnc3c2cnn3-c2cccc(C)c2)cc1	-66
COc1ccc(CC(=O)n2c(CC#N)nc3ccccc32)cc1OC	4
Cc1ccc(-n2ncc3c(NCc4ccccc4)ncnc32)cc1	-61
O=C(CSCC(=O)NCc1ccco1)NCc1ccco1	8
SMILES	RORa inhibitor
CCOC(=O)c1ccccc1NC(=O)c1ccc2c(=O)n3c(nc2c1)CCCCC3	6
O=C(CCN1C(=O)C2(OCCO2)c2ccccc21)c1ccccc1	-15
COC(=O)Cn1c(C)nc(=O)c(-c2ccccc2)c1C	1
COc1ccc(C(=O)Nn2c(SCC(=O)NCC3CCCO3)nc3ccccc3c2=O)cc1 (stereo unspecified)	67*
CCc1nn2c(=O)cc(N3CCN(c4cc(C)nc5ccccc45)CC3)nc2s1	-1
COc1ccc2cc(C(=O)NC3CCCCC3)c(=O)oc2c1	6
C=CCOC(=O)c1sc(NC(=O)c2ccco2)nc1C	-53
CNc1nc(C)nc(-c2ccccc2O)n1	-14
Cc1cc(C(=O)Nc2c(F)cc(F)cc2Br)c(C)o1	18
CCOc1ccc(-c2cc(CCCC(=O)NCc3ccco3)no2)cc1	58*
